Source: ChEMBL document CHEMBL2086379, “Novel pyrimidopyrimidine derivatives for inhibition of cellular proliferation and motility induced by h-prune in breast cancer” (Eur J Med Chem, 2012)
Active and inactive are the calls of the source. The rule behind the calls is not given here.

Legend:
Homo sapiens [1] = organism: Homo sapiens; assay: Inhibition of cell motility in human MDA-MB-231T cells expressing human-prune at 8 uM by 2D cell migration assay; format: functional, cell-based
[2] = Inhibition of cell proliferation of human MDA-MB-231T cells expressing human-prune assessed as cell index levels at 50 uM measured 24 hrs post dose by xCelligence system based real time cell analysis method (reference value: 1.777 cell index); format: functional
Outline: (§1)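 Compound or DMSO added once when cell index reached 1.0–1.2 (50–60% confluence). CI read every 5 min for up to 54–56 h at 37 °C, 5% CO2, normalised to time of addition. Compounds at 50 µM (dose-response runs also 100 µM). Two independent experiments; Student's t test.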

[3] = target: T1, Exopolyphosphatase PRUNE1 (Homo sapiens, UniProt Q86TP1); assay: Inhibition of purified human prune assessed as reduction of cAMP-phosphodiesterase activity by SPA
T1 sequence (Q86TP1 whole entry): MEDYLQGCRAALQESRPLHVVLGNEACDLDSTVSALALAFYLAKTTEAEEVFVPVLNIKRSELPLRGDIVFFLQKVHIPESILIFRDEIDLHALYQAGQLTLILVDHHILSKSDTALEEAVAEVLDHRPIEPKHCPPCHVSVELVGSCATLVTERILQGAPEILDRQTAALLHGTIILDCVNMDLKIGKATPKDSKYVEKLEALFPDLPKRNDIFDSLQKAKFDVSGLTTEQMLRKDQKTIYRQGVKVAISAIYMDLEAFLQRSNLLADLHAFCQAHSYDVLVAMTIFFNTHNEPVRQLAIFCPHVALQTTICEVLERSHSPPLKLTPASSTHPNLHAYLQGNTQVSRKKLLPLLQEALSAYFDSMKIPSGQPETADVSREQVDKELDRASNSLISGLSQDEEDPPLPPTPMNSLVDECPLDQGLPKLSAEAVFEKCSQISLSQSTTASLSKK

[4] = target: T2, Exopolyphosphatase PRUNE1 (Homo sapiens) (UniProt Q86TP1); assay: Inhibition of human prune expressed in human MDA-435-c100 cells at 1 uM assessed as reduction of cAMP-phosphodiesterase activity using whole cell protein extracts by SPA; format: cell-based
T2 sequence (whole entry): T1 sequence (Q86TP1 whole entry)

Homo sapiens [5] = organism: Homo sapiens; assay: Inhibition of cell proliferation of human MDA-MB-231T cells expressing human-prune assessed as cell index levels at 50 uM measured 5 hrs post dose by xCelligence system based real time cell analysis method; format: functional; outline: as §1
Homo sapiens [6] = organism: Homo sapiens; assay: Inhibition of cell proliferation of human MDA-MB-231T cells expressing human-prune assessed as cell index levels at 50 uM measured 9 to 54 hrs post dose by xCelligence system based real time cell analysis method; format: functional; outline: as §1
[7] = target: T1, Exopolyphosphatase PRUNE1; assay: Inhibition of human prune assessed as reduction of cAMP-phosphodiesterase activity

| SMILES | inhibition (Homo sapiens [1]) | Activity [2] | IC50 [3] | inhibition [4] | inhibition (Homo sapiens [5]) | inhibition (Homo sapiens [6]) | IC50 [7] |
| --- | --- | --- | --- | --- | --- | --- | --- |
| COc1ccc(CNc2nc(N(CCO)CCO)nc3c(NCc4ccc(OC)cc4)nc(N(CCO)CCO)nc23)cc1 | Active | 1.185 | 210 nM | Active | inactive | – | – |
| OCCN(CCO)c1nc(N2CCCCC2)c2nc(N(CCO)CCO)nc(N3CCCCC3)c2n1 [DIPYRIDAMOLE] | Active | 1.472 | – | – | inactive | Active | 780 nM |
